Data taken from ChEMBL document CHEMBL1123127, “Comparison of the hypolipidemic activity of cyclic vs. acyclic imides” (1985).

What was measured:
[1] = test system: Mus musculus; assay: Reduction in serum cholesterol in CF1 mice on day 9 following 20 mg/kg i.p. o.d. for 16 days.; type: functional; conditions: ip, route intraperitoneal
Outline: (§1)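 Mice dosed at 20 mg/kg per day for 16 days. On days 9 and 16, blood was taken by tail-vein bleeding into nonheparinized microcapillary tubes and spun for 3 min to give serum. Serum cholesterol was measured by a modified Liebermann–Burchard reaction.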

[2] = test system: Mus musculus; assay: Reduction in serum triglyceride in CF1 mice on day 14 following 20 mg/kg i.p. o.d. for 16 days.; conditions: ip
[3] = test system: Mus musculus; assay: Reduction in serum cholesterol in CF1 mice on day 16 following 20 mg/kg i.p. o.d. for 16 days.; type: functional; conditions: ip, 384 h, route intraperitoneal; outline: as §1

Q: Which inhibition in vivo at 20 mg/kg [1] does the source give for CCOC(=O)CCN(C(C)=O)C(C)=O here?
A: 11%

Q: What about the serum triglyceride % inhibition at 20 mg/kg [2] of the same molecule?
A: 11%

Q: And the inhibition in vivo at 20 mg/kg [3]?
A: 25%

Q: Which results are given for CC(=O)N(CCC(=O)O)C(C)=O?
A: inhibition in vivo at 20 mg/kg [1]: 20%; serum triglyceride % inhibition at 20 mg/kg [2]: 21%; inhibition in vivo at 20 mg/kg [3]: 21%

Q: With CC(=O)CCN(C(C)=O)C(C)=O as the molecule, how does the inhibition in vivo at 20 mg/kg [1] read?
A: 14%

Q: And the serum triglyceride % inhibition at 20 mg/kg [2]?
A: 20%

Q: What about the inhibition in vivo at 20 mg/kg [3] of the same molecule?
A: 30%

Q: Which results are given for O=C(O)CCN1C(=O)CCC1=O?
A: inhibition in vivo at 20 mg/kg [1]: 32%; serum triglyceride % inhibition at 20 mg/kg [2]: 44%; inhibition in vivo at 20 mg/kg [3]: 39%

Q: With CC(=O)CCn1c(=O)c2ccccc2c2ccccc2c1=O as the molecule, how does the inhibition in vivo at 20 mg/kg [1] read?
A: 23%

Q: What about the serum triglyceride % inhibition at 20 mg/kg [2] of the same molecule?
A: 10%

Q: And the inhibition in vivo at 20 mg/kg [3]?
A: 23%

Q: CCCCN1C(=O)CCC1=O was tested. Which inhibition in vivo at 20 mg/kg [1] did it give?
A: 0%

Q: What about the serum triglyceride % inhibition at 20 mg/kg [2] of the same molecule?
A: 35%

Q: What about the inhibition in vivo at 20 mg/kg [3] of the same molecule?
A: 15%

Q: Which results are given for CC(=O)CCN(C(=O)c1ccccc1)C(=O)c1ccccc1?
A: inhibition in vivo at 20 mg/kg [1]: 23%; serum triglyceride % inhibition at 20 mg/kg [2]: 39%; inhibition in vivo at 20 mg/kg [3]: 26%

Q: Which results are given for CCOC(=O)CCN1C(=O)CCC1=O?
A: inhibition in vivo at 20 mg/kg [1]: 11%; serum triglyceride % inhibition at 20 mg/kg [2]: 23%; inhibition in vivo at 20 mg/kg [3]: 23%

Q: How did the inhibition in vivo at 20 mg/kg [1] turn out when O=C(NC(=O)c1ccccc1)c1ccccc1 was run?
A: 14%

Q: And the serum triglyceride % inhibition at 20 mg/kg [2]?
A: 7%

Q: And the inhibition in vivo at 20 mg/kg [3]?
A: 35%

Q: How did the inhibition in vivo at 20 mg/kg [1] turn out when CCCCn1c(=O)c2ccccc2c2ccccc2c1=O was run?
A: 22%

Q: And the serum triglyceride % inhibition at 20 mg/kg [2]?
A: 48%

Q: And the inhibition in vivo at 20 mg/kg [3]?
A: 23%

Q: For O=c1[nH]c(=O)c2ccccc2c2ccccc12, which inhibition in vivo at 20 mg/kg [1] is on record?
A: 19%

Q: What about the serum triglyceride % inhibition at 20 mg/kg [2] of the same molecule?
A: 19%

Q: What about the inhibition in vivo at 20 mg/kg [3] of the same molecule?
A: 18%

Q: O=C(O)CCn1c(=O)c2ccccc2c2ccccc2c1=O was tested. Which inhibition in vivo at 20 mg/kg [1] did it give?
A: 12%

Q: What about the serum triglyceride % inhibition at 20 mg/kg [2] of the same molecule?
A: 25%

Q: What about the inhibition in vivo at 20 mg/kg [3] of the same molecule?
A: 16%

Q: CCCCN(C(C)=O)C(C)=O was tested. Which inhibition in vivo at 20 mg/kg [1] did it give?
A: 11%

Q: What about the serum triglyceride % inhibition at 20 mg/kg [2] of the same molecule?
A: 0%

Q: And the inhibition in vivo at 20 mg/kg [3]?
A: 20%

Q: Which results are given for CCCCN(C(=O)c1ccccc1)C(=O)c1ccccc1?
A: inhibition in vivo at 20 mg/kg [1]: 23%; serum triglyceride % inhibition at 20 mg/kg [2]: 30%; inhibition in vivo at 20 mg/kg [3]: 19%

Q: How did the inhibition in vivo at 20 mg/kg [1] turn out when CC(=O)CCN1C(=O)CCC1=O was run?
A: 12%

Q: And the serum triglyceride % inhibition at 20 mg/kg [2]?
A: 25%

Q: What about the inhibition in vivo at 20 mg/kg [3] of the same molecule?
A: 10%

Q: With CCOC(=O)C(C)(C)Oc1ccc(Cl)cc1 [CLOFIBRATE] as the molecule, how does the inhibition in vivo at 20 mg/kg [1] read?
A: 12%

Q: What about the serum triglyceride % inhibition at 20 mg/kg [2] of the same molecule?
A: 25%

Q: And the inhibition in vivo at 20 mg/kg [3]?
A: 13%

Q: Which results are given for CC(=O)NC(C)=O [DIACETAMIDE]?
A: inhibition in vivo at 20 mg/kg [1]: 4%; serum triglyceride % inhibition at 20 mg/kg [2]: 2%; inhibition in vivo at 20 mg/kg [3]: 18%

Q: What does the source list for O=C1NC(=O)c2ccccc21 [PHTHALIMIDE]?
A: inhibition in vivo at 20 mg/kg [1]: 37%; serum triglyceride % inhibition at 20 mg/kg [2]: 56%; inhibition in vivo at 20 mg/kg [3]: 43%

Q: With O=C1CCC(=O)N1 [SUCCINIMIDE] as the molecule, how does the inhibition in vivo at 20 mg/kg [1] read?
A: 2%

Q: And the serum triglyceride % inhibition at 20 mg/kg [2]?
A: 32%

Q: And the inhibition in vivo at 20 mg/kg [3]?
A: 27%
